Experimental data: BindingDB's records for doi:10.1016/j.bmcl.2018.04.005 (Shanghai Institute of Materia Medica, 2018)

Biological target: T1, Sortase family protein (Staphylococcus aureus, UniProt Q9S446)
T1 sequence (Q9S446 whole entry): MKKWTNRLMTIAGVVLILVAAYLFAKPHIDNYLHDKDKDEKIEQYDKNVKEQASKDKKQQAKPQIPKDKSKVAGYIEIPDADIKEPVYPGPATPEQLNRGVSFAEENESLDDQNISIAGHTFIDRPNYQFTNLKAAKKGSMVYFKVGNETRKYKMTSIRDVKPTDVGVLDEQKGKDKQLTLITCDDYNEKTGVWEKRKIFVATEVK
Experiment: Inhibition of Staphylococcus aureus SrtA deltaN24 mutant assessed as decrease in transpeptidation of IsdA (64 to 323 residues) incubated for 1.25 hrs in presence of NH2-Gly3 nucleophile by SDS-PAGE method
Outline: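 Recombinant, affinity-purified IsdA64-323 (a natural SrtA substrate from S. aureus) is incubated with purified SrtAΔN24 and NH2-Gly3 nucleophile, with or without test compound. Cleavage at the sorting signal gives the transpeptidation product, which is resolved by SDS-PAGE. Inhibition is judged from partial or complete blockade of product formation. Used as a counter-screen against FRET false positives.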

SMILES | IC50 [µM]
CC(C)C=CC(=O)c1cc(O)c2c(O)ccc(O)c2c1O [5,8-Dihydroxy-2-(1-hydroxy-4-methyl-pent-3-enyl)-[1,4]naphthoquinone] | 5
CC(C)=CC[C@H](O)c1cc(O)c2c(c1O)C(=O)C=CC2=O | 5
